# Bioassay records (PubChem)
# rRNA inh HTS: reduced GFP signal of wild-type E. coli, primary screen, bacterial rRNA inhibitor project, GFP/RFP fluorescence, OD600, single point; E. coli WT GFP vs humanized-ribosome RFP mutants, 24 h; stronger effect = lower value; DMSO median 0, no signal -100; GFP signal change (wild-type ribosome), % (concentration not given with the values); hit rate 1.6% among 350,000; AID 720706, 2013;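 active = significant combined selectivity score with lowered wild-type GFP, culture density cut under 30%, mutant RFP and density less affected; inactive = any of these conditions unmet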
# RAD54 branch: inhibitors of human RAD54 branch migration, primary screen, biochemical, fluorescence, single point. DNA repair and recombination protein RAD54-like (Homo sapiens), Q92698. RAD54 Holliday junction branch migration, FAM/BHQ fluorescence. inhibition, % at 10.4 µM. hit rate 0.14% among 360,000. AID 602329, 2012;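 active = mean normalized replicate activity at least 40 and at least half of replicates scoring 40 or more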;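 note: 0% = median of neutral control wells and 100% = median of positive control wells; inhibitors cause a drop in the FAM fluorescence signal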
# Cneo AK release: Cryptococcus neoformans cell lysis inducers, primary screen, AK release luminescence, single concentration; C. neoformans lysis, adenylate kinase release luminescence, 4 h; normalised: neutral wells 0, clomiphene wells 100; hit rate 0.2% among 360,000; lysis activity, % at 15 µM;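 active = mean lysis activity across replicates of at least 80%, whatever share of replicates individually reach that level; inactive = mean lysis activity below 80%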
#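 Test system: log-phase Cryptococcus neoformans yeast cells; Quantity: yeast cell density of 5 × 10^6 cells/mL; Buffer or medium: YPD; Doses: single compound concentration per well; Timing: 4 h at 37 °C static, read 1 h later; Measured by: AK luminescence; Read-out basis: lysis from increased AK signal; Control set: Clomiphene as positive control.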
# RAD52 inh: RAD52 DNA annealing inhibitors, primary screen, biochemical, FRET, single point, set 2; hit rate 0.46% among 360,000; inhibition, % at 18.7 µM; DNA repair protein RAD52 homolog (Homo sapiens), P43351; recombinant RAD52 DNA annealing, FRET fluorescence;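 active = every replicate showing at least 50% inhibition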
# Target sequence (P43351 whole entry, looked up): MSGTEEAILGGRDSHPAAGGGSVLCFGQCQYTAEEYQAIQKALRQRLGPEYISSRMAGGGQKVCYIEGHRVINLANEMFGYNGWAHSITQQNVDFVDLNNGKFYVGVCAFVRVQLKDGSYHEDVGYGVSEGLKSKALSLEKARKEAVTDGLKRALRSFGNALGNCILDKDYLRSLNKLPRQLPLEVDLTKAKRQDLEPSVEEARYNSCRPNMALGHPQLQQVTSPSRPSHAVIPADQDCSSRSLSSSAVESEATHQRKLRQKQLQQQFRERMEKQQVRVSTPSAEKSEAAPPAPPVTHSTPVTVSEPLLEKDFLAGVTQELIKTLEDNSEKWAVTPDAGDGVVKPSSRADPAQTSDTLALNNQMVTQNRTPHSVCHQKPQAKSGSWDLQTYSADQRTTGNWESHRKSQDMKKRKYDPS
# PglD DTNB: C. jejuni PglD acetyltransferase inhibitors, primary screen, biochemical, DTNB colorimetric, single point. purified PglD enzyme, DTNB colorimetric CoA detection. inhibition, % at 12.5 µM. hit rate 0.098% among 360,000. AID 602405, 2012; in the data active = inhibition above about 16%, passing the limit was not always enough
# Starred values were filed as active, the others as inactive; nt = no result given; ! = not active in a repeat. Compounds with a hit are over-represented: about 1.9% of the library has one in this group of screens.
SMILES,rRNA inh HTS,RAD54 branch,Cneo AK release,RAD52 inh,PglD DTNB
CCCN1C[C@H](C)[C@@H](OC)CN(C)C(=O)c2cc(NC(=O)NC3CCCC3)ccc2OC[C@H]1C,5,nt,nt,nt,nt
Fc1ccc(N2CCN(c3nc(CN4CCOCC4)nc4scc(-c5ccccc5)c34)CC2)cc1,-25*,nt,nt,-18,nt
Oc1ccc(N=Nc2ccc3c(c2)OCCO3)c(O)c1,-38*,-10,0,-24,6
CC(=O)N(C)C[C@H]1Oc2cc(C#Cc3ccccn3)ccc2S(=O)(=O)N([C@@H](C)CO)C[C@H]1C,-1,2,0,-11,-2
COc1ccc(S(=O)(=O)NCCOc2ccccc2)cc1-n1cnnn1,8,20,1,-9,17
COCC(=O)N(C)C[C@@H]1Oc2cc(C#CC3CCCC3)ccc2S(=O)(=O)N([C@@H](C)CO)C[C@@H]1C,-2,nt,nt,nt,nt
CCCn1c(SCc2ccc(C(=O)OC)o2)nc2ccccc2c1=O,5,10,2,-11,0
COc1ccccc1CNCC(=O)Nc1cc(S(=O)(=O)N2CCCCCC2)ccc1Cl,-31*,nt,nt,9,nt
Cc1nn2c(SCC(=O)c3cccs3)cc(C(C)(C)C)nc2c1-c1ccccc1,-30*,nt,nt,-4,nt
O=C1NC(CCc2ccccc2)C(=O)N1CCOc1ccccc1 (stereo not given),-27*,nt,nt,-12,nt
CCOc1ccc(NC(=O)C2C(C(=O)O)C3(Cl)C(Cl)=C(Cl)C2(Cl)C3(Cl)Cl)cc1 (stereo not given),-57,nt,nt,-4,nt
c1ccc(C2=NN(c3ccccc3)CC2)cc1,0,-14,-1,-9,3
S=c1[nH]nc(-c2ccc3ccccc3n2)n1-c1ccc2c(c1)OCCO2,-33*,nt,nt,-13,nt
Cc1cc2nc(/C=C/c3nc4cc(C)c(C)cc4[nH]3)[nH]c2cc1C,5,0,2,-59,5
CN(C)c1cccc2c1c(NC(=O)Nc1ccccc1)nn2C,-18*,nt,nt,-6,nt
CC(C)NC(=O)Nc1ccc2c(c1)CC(=O)N([C@H](C)CO)C[C@H](C)[C@@H](CN(C)C(=O)Nc1ccc3c(c1)OCO3)O2,4,3,100*,14,5
CN(C)C(=O)C[C@@H]1CC[C@@H]2[C@@H](COc3ccc(NC(=O)C4CCCC4)cc3C(=O)N2C)O1,3,nt,nt,-3,nt
CC(=O)c1ccc(Nc2c3c(nc4ccccc24)CCCC3)cc1,-35*,nt,nt,-30,nt
C[C@H](CO)N1C[C@H](C)[C@H](CN(C)C(=O)Nc2cccc3ccccc23)Oc2ccc(NC(=O)Cc3ccccc3)cc2CC1=O,2,0,102*,0,3
C[C@H](CO)N1C[C@H](C)[C@H](CN(C)C(=O)Nc2cccc3ccccc23)Oc2ccc(NC(=O)Nc3ccccc3)cc2C1=O,3,-2,101*,-3,-2
O=C(c1ccc2c(c1)N(Cc1ccccc1)C(=O)c1ccccc1S2)N1CCCC1,-53,-4,2,-8,4
CC(C)C(=O)Nc1cc(S(=O)(=O)Nc2cccc(Cl)c2)ccc1Cl,-22*,4,1,-6,2
COC(=O)c1c(C(=O)OC)c(C)n(Cc2ccco2)c1C,nt,-1,2,nt,-3
O=C(Cn1c2[n+](c3ccc(C(F)(F)F)cc31)CCCCC2)c1ccc2c(c1)OCCO2,-38*,nt,nt,0,nt
C[C@@H]1CN([C@H](C)CO)C(=O)c2cc(NS(=O)(=O)c3ccc(Cl)cc3)ccc2O[C@@H](C)CCCCO[C@H]1CN(C)Cc1ccc2c(c1)OCO2,3,-2,-10,52*!,9
SMILES,rRNA inh HTS,RAD54 branch,Cneo AK release,RAD52 inh,PglD DTNB
O=C(C[C@@H]1CC[C@@H]2[C@H](COC[C@H](O)CN2S(=O)(=O)c2ccc(Oc3ccccc3)cc2)O1)NC1CCC1,0,0,95*,-4,3
Cc1ccc2[nH]cc(C(=O)NCc3cccs3)c(=O)c2c1,-24*,4,0,-20,-1
O=C(N[C@H]1CC[C@H](CCNS(=O)(=O)c2ccc(Cl)cc2)O[C@@H]1CO)c1cccc(F)c1,-25*!,-14,1,6,3
O=C(Nc1ccccc1F)Nc1ccccc1Br,-2,nt,nt,5,nt
O=C(NNC(=O)c1cccc(S(=O)(=O)N2CCc3ccccc32)c1)c1ccccc1,-26*,nt,nt,3,nt
C[C@H](CO)N1C[C@H](C)[C@H](CN(C)C)Oc2cc(-c3cccc(C#N)c3)ccc2S1(=O)=O,5,0,-2,-4,-3
O=C(O)c1ccccc1Nc1ccc(OC(F)F)cc1,-16*,nt,nt,1,nt
C=C(Cl)COc1ccc2c(CC)cc(=O)oc2c1,-24*,-2,-5,-4,0
CNC(=S)N/N=C(\C)c1ccc(-n2ccnc2)cc1,nt,6,1,nt,-1
C[C@@H]1CCCCO[C@H](CN(C)Cc2ccc3c(c2)OCO3)[C@H](C)CN([C@H](C)CO)C(=O)c2cc(NC(=O)Nc3cccc4ccccc34)ccc2O1,-2,0,88*,nt,1
COc1ccc(NC(=O)N2CC(=O)N3[C@H](CO)[C@H](c4ccc(C#CCC5CCCC5)cc4)[C@H]3C2)cc1,-5,nt,nt,-12,nt
Cc1nc(C)c(-c2csc(Nc3ccccn3)n2)s1,-40,13,-4,-11,-4
C[C@H](CO)N1C[C@H](C)[C@@H](CN(C)Cc2ccccc2F)Oc2cc(C#CCN(C)C)ccc2S1(=O)=O,-21,1,2,8,-1
Fc1ccc(CN2CCN(c3ncnc4scc(-c5ccccc5)c34)CC2)cc1,-52,-4,-4,-15,10
CO[C@@H]1CN(C)C(=O)c2cc(NC(=O)C3CCCC3)ccc2OC[C@H](C)N(C(C)=O)C[C@@H]1C,0,3,1,nt,4
C[C@@H]1CN([C@H](C)CO)C(=O)c2cc(C#CC(C)(C)O)cnc2O[C@@H]1CN(C)Cc1cncnc1,4,-3,85*,3,1
COc1ccc(CN(C)C[C@@H]2Oc3ccc(NC(=O)Nc4ccc5c(c4)OCO5)cc3C(=O)N([C@@H](C)CO)C[C@@H]2C)cc1,2,9,4,-8,4
Clc1ccc(-c2nc(NCCCN3CCOCC3)c3ccccc3n2)cc1,-17*,24,2,2,-1
Fc1ccc(-c2csc3ncnc(N4CCN(Cc5ccccc5)CC4)c23)cc1,-23*,5,-1,-19,-3
N#Cc1ccccc1OCC(=O)Nc1cccc(S(=O)(=O)N2CCCC2)c1,-9,nt,nt,-12,nt
Cc1oc2ccc(O)cc2c1C(=O)c1ccc(Cl)cc1,nt,-2,-1,nt,-2
O=C(C[C@@H]1C[C@H]2c3cc(NC(=O)c4cccnc4)ccc3O[C@H]2[C@@H](CO)O1)NC1CCCC1,0,nt,nt,-7,nt
Cc1ccc(/C=C2\SC(=S)N(NS(=O)(=O)c3ccc(C)cc3)C2=O)cc1,-40,-1,121*,-19,-13
C[C@H](CO)N1C[C@H](C)[C@H](CN(C)C(=O)[C@H]2CCCN2C)OCc2ccccc2-c2c(n(C)c3ccccc23)C1=O,-2,4,-3,-8,2
